Test results from ChEMBL document CHEMBL3870308, “Repurposing of a drug scaffold: Identification of novel sila analogues of rimonabant as potent antitubercular agents” (Eur J Med Chem, 2016).
Converted amounts (≈) assume the structure as drawn.

Experiments:
[1] = Cytotoxicity against human THP1 cells assessed as reduction in cell viability at =>3 uM measured after 48 hrs by MTT assay; assay type: toxicity, cell-based, THP-1; conditions: read-out: INH
[2] = tested on: Mycobacterium tuberculosis; assay: Antitubercular activity against Mycobacterium tuberculosis H37Rv assessed as growth inhibition by Alamar-Blue assay; assay type: functional
[3] = Cytotoxicity against human A549 cells measured after 48 hrs by MTT assay; assay type: toxicity, cell-based
Method in brief: (§1)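 Cells from ATCC grown in DMEM with 10% FBS at 37 °C in 5% CO2, harvested by trypsinization and seeded at 7500 cells per well. After 18 h, compound added at final 0.1, 1, 10 and 100 µM in triplicate. Plates incubated 48 h, then MTT for 60 min at 37 °C. Formazan dissolved in DMSO and read at 560 nm. Percent growth taken relative to control wells, with dose-response curves. Repeated three times, mean ± SD.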

[4] = Cytotoxicity against human HepG2 cells measured after 48 hrs by MTT assay; assay type: toxicity, cell-based; method in brief: as §1
[5] = Selectivity index, ratio of IC50 for human A549 cells to MIC for Mycobacterium tuberculosis H37Rv; assay type: toxicity, cell-based; conditions: read-out: Ratio IC50
[6] = Selectivity index, ratio of IC50 for human HepG2 cells to MIC for Mycobacterium tuberculosis H37Rv; assay type: toxicity, cell-based; conditions: read-out: Ratio IC50
[7] = Solubility of the compound at pH 1.2 by HPLC method; assay type: physicochemical; conditions: buffer
Method in brief: (§2)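 Compound diluted to a 5 mM DMSO working solution from a 10 mM stock. 5 µL added to 495 µL of buffer at the stated pH. Vortexed 5 min and centrifuged. Supernatant quantified by HPLC.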

[8] = Solubility of the compound at pH 2.2 by HPLC method; assay type: physicochemical; conditions: buffer; method in brief: as §2
[9] = Solubility of the compound at pH 4.5 by HPLC method; assay type: physicochemical; conditions: buffer; method in brief: as §2
[10] = Solubility of the compound at pH 7.4 by HPLC method; assay type: physicochemical; conditions: buffer; method in brief: as §2
[11] = Solubility of the compound at pH 10.2 by HPLC method; assay type: physicochemical; conditions: buffer; method in brief: as §2
[12] = Metabolic stability in human plasma at 50 uM measured after 60 mins by LC-MS/MS analysis; assay type: ADME, cell-free; conditions: read-out: Stability
Method in brief: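 Working solution at 50 µM in acetonitrile:water (1:1), from a 10 mM DMSO stock. 2 µL added to 98 µL of plasma and incubated 60 min at 37 °C. Quenched with methanol containing internal standard, centrifuged, and supernatant analysed by LC-MS/MS.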

[13] = Metabolic stability in mouse liver microsomes at 1 or 50 uM measured after 30 to 60 mins in presence of cofactor by LC-MS/MS analysis; assay type: ADME
Method in brief: (§3)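 Stock 10 mM in DMSO, diluted to a 50 µM working solution in acetonitrile:water (1:1). 2 µL of this added to 98 µL of buffer, microsomes and cofactor. Incubated at 37 °C for 15, 30, 45 and 60 min. Stopped with methanol containing internal standard, vortexed and centrifuged. Supernatant analysed by LC-MS/MS.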

[14] = Metabolic stability in human liver microsomes at 1 or 50 uM measured after 30 to 60 mins in presence of cofactor by LC-MS/MS analysis; assay type: ADME; method in brief: as §3
[15] = Protein binding human plasma at 150 uM measured after 30 mins by equilibrium dialysis method; assay type: ADME, cell-free; conditions: read-out: PPB (converted)
Method in brief: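 Plasma spiked with 5 µL of 150 µM compound per 745 µL. Sampled at 0 h, then incubated 30 min at 37 °C. Rapid equilibrium dialysis of plasma against KH2PO4 buffer pH 7.4 for 4 h at 37 °C with shaking. Both chambers matrix-matched and precipitated with methanol containing tolbutamide internal standard. Analysed by LC-MS/MS.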

[16] = Cytotoxicity against mouse RAW cells assessed as reduction in cell viability at =>3 uM measured after 48 hrs by MTT assay; assay type: toxicity; conditions: read-out: INH
[17] = tested on: Mycobacterium tuberculosis; assay: Antimycobacterial activity against Mycobacterium tuberculosis by broth microdilution assay; assay type: functional

SMILES | MIC [2] [µg/mL] | IC50 at 48 h [3] [µM] | IC50 at 48 h [4] [µM] | selectivity ratio [5] | selectivity ratio [6] | remaining at 1 h, 50 µM [12] [%] | fraction unbound at 0.5 h, 150 µM [15] | other results
C[Si]1(C)CCN(Cc2cc(-c3ccc(Cl)cc3)n(-c3ccc(Cl)cc3)n2)CC1 | 0.031 (≈ 0.072 µM) | 58.9 | 21.4 | 841 | 306 | 100 | 0.0007 | cytotoxicity at 48 h [1]: 40 to 60%; solubility [7]: 43 µM (≈ 18.5 µg/mL); solubility [8]: 42.3 µM (≈ 18.2 µg/mL); solubility [9]: 41.9 µM (≈ 18 µg/mL); solubility [10]: 3.72 µM (≈ 1.6 µg/mL); solubility [11]: 1.99 µM (≈ 0.857 µg/mL); Stability [13]: 6.3%; Stability [14]: 20.3%; cytotoxicity at 48 h [16]: 40 to 60%
O=C1CCN(Cc2cc(-c3ccc(Cl)cc3)n(-c3ccc(Cl)cc3)n2)CC1 | 25 (≈ 62.5 µM) |  |  |  |  |  |  | 
Cc1c(C(=O)NCCCN(C)C)nn(-c2ccc(Cl)cc2Cl)c1-c1ccc(Cl)cc1 | 25 (≈ 53.7 µM) |  |  |  |  |  |  | 
Cc1c(C(=O)N2CCNCC2)nn(-c2ccc(Cl)cc2Cl)c1-c1ccc(Cl)cc1 | 25 (≈ 55.6 µM) |  |  |  |  |  |  | 
CN1CCN(Cc2cc(-c3ccc(Cl)cc3)n(-c3ccc(Cl)cc3)n2)CC1 | 25 (≈ 62.3 µM) |  |  |  |  |  |  | 
C[Si]1(C)CCN(Cc2nn(-c3ccc(Cl)cc3Cl)c(-c3ccc(Cl)cc3)c2CO)CC1 | 6.25 (≈ 12.6 µM) | 61.9 | 30.4 | 4.92 | 2.41 | 88.1 | 0.0004 | solubility [7]: 44 µM (≈ 21.8 µg/mL); solubility [8]: 42.5 µM (≈ 21 µg/mL); solubility [9]: 41.6 µM (≈ 20.6 µg/mL); solubility [10]: 5.31 µM (≈ 2.63 µg/mL); solubility [11]: 2.39 µM (≈ 1.18 µg/mL); Stability [13]: 3.7%; Stability [14]: 2.1%
NNC(=O)c1ccncc1 [ISONIAZID] | 0.3 (≈ 2.19 µM) |  |  |  |  |  |  | 
Cc1c(CN(C)C)nn(-c2ccc(Cl)cc2Cl)c1-c1ccc(Cl)cc1 | 6.25 (≈ 15.8 µM) | 57.2 | 36.3 | 3.62 | 2.3 |  |  | 
Cc1c(C(=O)NN2CCCCC2)nn(-c2ccc(Cl)cc2Cl)c1-c1ccc(Cl)cc1 [RIMONABANT] | 25 (≈ 53.9 µM) |  |  |  |  |  |  | 
Cc1c(CNCc2ccccc2)nn(-c2ccc(Cl)cc2Cl)c1-c1ccc(Cl)cc1 | 6.25 (≈ 13.7 µM) | 55.8 | 57.4 | 4.1 | 4.2 |  |  | 
Cc1c(CN2CCNCC2)nn(-c2ccc(Cl)cc2Cl)c1-c1ccc(Cl)cc1 | 25 (≈ 57.4 µM) |  |  |  |  |  |  | 
C[Si]1(C)CCN(NCc2cc(-c3ccc(Cl)cc3)n(-c3ccc(Cl)cc3)n2)CC1 | 0.39 (≈ 0.875 µM) | 73.2 | 86.8 | 84.2 | 99.8 | 100 | 0.0069 | cytotoxicity at 48 h [1]: 40 to 60%; solubility [7]: 43.1 µM (≈ 19.2 µg/mL); solubility [8]: 43.2 µM (≈ 19.2 µg/mL); solubility [9]: 44.3 µM (≈ 19.7 µg/mL); solubility [10]: 39.8 µM (≈ 17.7 µg/mL); solubility [11]: 38 µM (≈ 16.9 µg/mL); Stability [13]: 100%; Stability [14]: 93.1%; cytotoxicity at 48 h [16]: 40 to 60%
CN(C)C(=O)c1cc(-c2ccc(Cl)cc2)n(-c2ccc(Cl)cc2)n1 | 25 (≈ 69.4 µM) |  |  |  |  |  |  | 
CN(C)CCCNC(=O)c1cc(-c2ccc(Cl)cc2)n(-c2ccc(Cl)cc2)n1 | 25 (≈ 59.9 µM) |  |  |  |  |  |  | 
Cc1c(C(=O)NN2CCN(C)CC2)nn(-c2ccc(Cl)cc2Cl)c1-c1ccc(Cl)cc1 | 25 (≈ 52.2 µM) |  |  |  |  |  |  | 
C[Si]1(C)CCN(C(=O)c2cc(-c3ccc(Cl)cc3)n(-c3ccc(Cl)cc3)n2)CC1 | 6.25 (≈ 14.1 µM) | 68.3 | 59 | 4.85 | 4.18 | 89.7 | 0.0001 | solubility [7]: 0.16 µM (≈ 0.0711 µg/mL); solubility [8]: 0.18 µM (≈ 0.08 µg/mL); solubility [9]: 0.13 µM (≈ 0.0578 µg/mL); solubility [10]: 0.05 µM (≈ 0.0222 µg/mL); solubility [11]: 1.28 µM (≈ 0.569 µg/mL); Stability [13]: 3.9%; Stability [14]: 2.1%
Cc1c(CN2CCCCC2)nn(-c2ccc(Cl)cc2Cl)c1-c1ccc(Cl)cc1 | 12.5 (≈ 28.7 µM) | 88.8 | > 100 | 3.1 | > 3.5 |  |  | 
O=C(c1cc(-c2ccc(Cl)cc2)n(-c2ccc(Cl)cc2)n1)N1CCNCC1 | 25 (≈ 62.3 µM) |  |  |  |  |  |  | 
Cc1c(CN2CCN(C)CC2)nn(-c2ccc(Cl)cc2Cl)c1-c1ccc(Cl)cc1 | 12.5 (≈ 27.8 µM) | 80.3 | 85 | 2.9 | 3.1 |  |  | 
Clc1ccc(-c2cc(CN3CCCCC3)nn2-c2ccc(Cl)cc2)cc1 | 1.56 (≈ 4.04 µM) |  |  |  |  | 91.7 | 0.0011 | solubility [7]: 45 µM (≈ 17.4 µg/mL); solubility [8]: 44.6 µM (≈ 17.2 µg/mL); solubility [9]: 43.6 µM (≈ 16.8 µg/mL); solubility [10]: 11.4 µM (≈ 4.4 µg/mL); solubility [11]: 1.49 µM (≈ 0.576 µg/mL); Stability [13]: 26%; Stability [14]: 60.1%
Cc1c(CN2CC[Si](C)(C)CC2)nn(-c2ccc(Cl)cc2Cl)c1-c1ccc(Cl)cc1 | 1.17 (≈ 2.44 µM) | 54.2 | 51.9 | 31.9 | 30.5 | 99.2 | 0.0005 | cytotoxicity at 48 h [1]: 40 to 60%; solubility [7]: 41 µM (≈ 19.6 µg/mL); solubility [8]: 40.6 µM (≈ 19.4 µg/mL); solubility [9]: 34.2 µM (≈ 16.4 µg/mL); solubility [10]: 1.05 µM (≈ 0.503 µg/mL); solubility [11]: 10.9 µM (≈ 5.24 µg/mL); Stability [13]: 9.2%; Stability [14]: 18.5%; cytotoxicity at 48 h [16]: 40 to 60%
Cc1c(CN2CCN(C)CC2)cc(-c2ccc(Cl)cc2)n1-c1ccc(Cl)cc1 | 0.7 (≈ 1.69 µM) | 91.5 | 71 | 57.2 | 44.4 | 100 | 0.0077 | MIC [17]: 0.7 to 1.5 µg/mL (≈ 1.69 to 3.62 µM); cytotoxicity at 48 h [1]: 40 to 60%; cytotoxicity at 48 h [16]: 40 to 60%
COc1cccc2c1C(=O)c1c(O)c3c(c(O)c1C2=O)C[C@@](O)(C(=O)CO)C[C@@H]3O[C@H]1C[C@H](N)[C@H](O)[C@H](C)O1 [DOXORUBICIN] |  | 5.32 | 5.34 |  |  |  |  | 
